Test system: Fibroblast
Assay: Multiplex assay against human fibroblast
Format: toxicity, cell-based
How it was run: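 On a CQ1 microscope at 37°C and 5% CO2, live cells were imaged after compound addition. They had been stained at seeding with Hoechst33342, BioTracker Green Microtubule Cytoskeleton Dye, MitoTracker Red and Annexin V Alexa Fluor 680. CellPathfinder machine-learning gating assigned cells to Hoechst high-intensity objects or normal cells, normal cells to healthy, pyknosed or fragmented nuclei, and pyknosed cells to mitotic or apoptotic. Tubulin, mitochondrial-mass and membrane-permeability phenotypes are per cents of healthy-nucleus cells.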

[1] = 12 h, 1 µM, compound concentration 1 uM, replicate 1
[2] = 12 h, 1 µM, compound concentration 1 uM, replicate 2
[3] = 12 h, 10 µM, compound concentration 10 uM, replicate 1
[4] = 12 h, 10 µM, compound concentration 10 uM, replicate 2
[5] = 24 h, 1 µM, compound concentration 1 uM, replicate 1
[6] = 24 h, 1 µM, compound concentration 1 uM, replicate 2
[7] = 24 h, 10 µM, compound concentration 10 uM, replicate 1
[8] = 24 h, 10 µM, compound concentration 10 uM, replicate 2
[9] = 48 h, 1 µM, compound concentration 1 uM, replicate 1
[10] = 48 h, 1 µM, compound concentration 1 uM, replicate 2
[11] = 48 h, 10 µM, compound concentration 10 uM, replicate 1
[12] = 48 h, 10 µM, compound concentration 10 uM, replicate 2

Cc1ccc(F)cc1C(=O)Nc1ccc(C(=O)N2Cc3cccn3Cc3ccccc32)c(Cl)c1 [LIXIVAPTAN]
Population Apoptotic (%) [1]: 40% | Population Fragmented Nuclei (%) [1]: 11% | Population Healthy Nuclei (%) [1]: 73% | Population Hoechst High Intensity Objects (%) [1]: 5% | Population Membrane Permeable-Phenotype (%) [1]: 0% | Population Mitochondria Different-Phenotype (%) [1]: 3% | Population Mitotic Cells (%) [1]: 59% | Population Normal (%) [1]: 94% | Population Pyknosed Nuclei (%) [1]: 15% | Population Tubulin-Different-Phenotype (%) [1]: 28% | Total Cell Count [1]: 186 | Population Apoptotic (%) [2]: 50% | Population Fragmented Nuclei (%) [2]: 30% | Population Healthy Nuclei (%) [2]: 47% | Population Hoechst High Intensity Objects (%) [2]: 3% | Population Membrane Permeable-Phenotype (%) [2]: 1% | Population Mitochondria Different-Phenotype (%) [2]: 9% | Population Mitotic Cells (%) [2]: 50% | Population Normal (%) [2]: 96% | Population Pyknosed Nuclei (%) [2]: 21% | Population Tubulin-Different-Phenotype (%) [2]: 38% | Total Cell Count [2]: 117 | Population Apoptotic (%) [3]: 34% | Population Fragmented Nuclei (%) [3]: 18% | Population Healthy Nuclei (%) [3]: 58% | Population Hoechst High Intensity Objects (%) [3]: 0% | Population Membrane Permeable-Phenotype (%) [3]: 2% | Population Mitochondria Different-Phenotype (%) [3]: 5% | Population Mitotic Cells (%) [3]: 65% | Population Normal (%) [3]: 99% | Population Pyknosed Nuclei (%) [3]: 23% | Population Tubulin-Different-Phenotype (%) [3]: 62% | Total Cell Count [3]: 137 | Population Apoptotic (%) [4]: 31% | Population Fragmented Nuclei (%) [4]: 27% | Population Healthy Nuclei (%) [4]: 46% | Population Hoechst High Intensity Objects (%) [4]: 5% | Population Membrane Permeable-Phenotype (%) [4]: 6% | Population Mitochondria Different-Phenotype (%) [4]: 10% | Population Mitotic Cells (%) [4]: 68% | Population Normal (%) [4]: 94% | Population Pyknosed Nuclei (%) [4]: 25% | Population Tubulin-Different-Phenotype (%) [4]: 72% | Total Cell Count [4]: 179 | Population Apoptotic (%) [5]: 50% | Population Fragmented Nuclei (%) [5]: 12% | Population Healthy Nuclei (%) [5]: 73% | Population Hoechst High Intensity Objects (%) [5]: 1% | Population Membrane Permeable-Phenotype (%) [5]: 1% | Population Mitochondria Different-Phenotype (%) [5]: 0% | Population Mitotic Cells (%) [5]: 50% | Population Normal (%) [5]: 98% | Population Pyknosed Nuclei (%) [5]: 14% | Population Tubulin-Different-Phenotype (%) [5]: 33% | Total Cell Count [5]: 172 | Population Apoptotic (%) [6]: 32% | Population Fragmented Nuclei (%) [6]: 33% | Population Healthy Nuclei (%) [6]: 43% | Population Hoechst High Intensity Objects (%) [6]: 3% | Population Membrane Permeable-Phenotype (%) [6]: 5% | Population Mitochondria Different-Phenotype (%) [6]: 5% | Population Mitotic Cells (%) [6]: 67% | Population Normal (%) [6]: 96% | Population Pyknosed Nuclei (%) [6]: 23% | Population Tubulin-Different-Phenotype (%) [6]: 52% | Total Cell Count [6]: 126 | Population Apoptotic (%) [7]: 25% | Population Fragmented Nuclei (%) [7]: 19% | Population Healthy Nuclei (%) [7]: 63% | Population Hoechst High Intensity Objects (%) [7]: 0% | Population Membrane Permeable-Phenotype (%) [7]: 2% | Population Mitochondria Different-Phenotype (%) [7]: 8% | Population Mitotic Cells (%) [7]: 75% | Population Normal (%) [7]: 99% | Population Pyknosed Nuclei (%) [7]: 17% | Population Tubulin-Different-Phenotype (%) [7]: 63% | Total Cell Count [7]: 142 | Population Apoptotic (%) [8]: 51% | Population Fragmented Nuclei (%) [8]: 26% | Population Healthy Nuclei (%) [8]: 51% | Population Hoechst High Intensity Objects (%) [8]: 5% | Population Membrane Permeable-Phenotype (%) [8]: 11% | Population Mitochondria Different-Phenotype (%) [8]: 12% | Population Mitotic Cells (%) [8]: 48% | Population Normal (%) [8]: 94% | Population Pyknosed Nuclei (%) [8]: 22% | Population Tubulin-Different-Phenotype (%) [8]: 82% | Total Cell Count [8]: 174 | Population Apoptotic (%) [9]: 63% | Population Fragmented Nuclei (%) [9]: 18% | Population Healthy Nuclei (%) [9]: 68% | Population Hoechst High Intensity Objects (%) [9]: 8% | Population Membrane Permeable-Phenotype (%) [9]: 0% | Population Mitochondria Different-Phenotype (%) [9]: 3% | Population Mitotic Cells (%) [9]: 36% | Population Normal (%) [9]: 91% | Population Pyknosed Nuclei (%) [9]: 13% | Population Tubulin-Different-Phenotype (%) [9]: 28% | Total Cell Count [9]: 181 | Population Apoptotic (%) [10]: 50% | Population Fragmented Nuclei (%) [10]: 37% | Population Healthy Nuclei (%) [10]: 40% | Population Hoechst High Intensity Objects (%) [10]: 0% | Population Membrane Permeable-Phenotype (%) [10]: 4% | Population Mitochondria Different-Phenotype (%) [10]: 11% | Population Mitotic Cells (%) [10]: 50% | Population Normal (%) [10]: 99% | Population Pyknosed Nuclei (%) [10]: 21% | Population Tubulin-Different-Phenotype (%) [10]: 53% | Total Cell Count [10]: 111 | Population Apoptotic (%) [11]: 70% | Population Fragmented Nuclei (%) [11]: 25% | Population Healthy Nuclei (%) [11]: 62% | Population Hoechst High Intensity Objects (%) [11]: 2% | Population Membrane Permeable-Phenotype (%) [11]: 0% | Population Mitochondria Different-Phenotype (%) [11]: 13% | Population Mitotic Cells (%) [11]: 29% | Population Normal (%) [11]: 97% | Population Pyknosed Nuclei (%) [11]: 11% | Population Tubulin-Different-Phenotype (%) [11]: 69% | Total Cell Count [11]: 149 | Population Apoptotic (%) [12]: 73% | Population Fragmented Nuclei (%) [12]: 36% | Population Healthy Nuclei (%) [12]: 51% | Population Hoechst High Intensity Objects (%) [12]: 5% | Population Membrane Permeable-Phenotype (%) [12]: 6% | Population Mitotic Cells (%) [12]: 26% | Population Normal (%) [12]: 94% | Population Tubulin-Different-Phenotype (%) [12]: 78% | Total Cell Count [12]: 170

— ChEMBL document CHEMBL5058577, “EUbOPEN Chemogenomics Library 2 (Multiplex)” (2022)
